Measured values taken from EPA's CvTdb concentration-time database.

What was measured:
[1] = system: human; test: concentration in blood after dosing; conditions: dosed: phenacetin, 250 mg, iv, male
Method in brief: (§1)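 Data points giving concentration or amount against time came from published in vivo toxicokinetic studies and from two structured collections. PubMed searching, classifier screening and manual review located the studies. Most points were digitised from plot screenshots using WebPlotDigitizer, the rest were copied from tables, and all keep their reported units.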

[2] = system: human; test: concentration in blood after dosing; conditions: dosed: phenacetin, 250 mg, iv, male; remark: listed apart in the source
Method in brief: as §1

[3] = system: human; test: concentration in blood after dosing; conditions: dosed: phenacetin, 1 g, oral, male
Method in brief: as §1

[4] = system: rat; test: concentration in plasma after dosing; conditions: dosed: phenacetin, oral
[5] = system: human; test: concentration in blood after dosing; conditions: dosed: phenacetin, male
Method in brief: as §1

[6] = system: human; test: concentration in blood after dosing; conditions: 40 min; dosed: phenacetin; 0.25 g; oral; male
Method in brief: as §1

[7] = system: human; test: concentration in blood after dosing; conditions: dosed: phenacetin, 250 mg, iv, male; remark: listed apart in the source
Method in brief: as §1

[8] = system: human; test: concentration in blood after dosing; conditions: dosed: phenacetin, 250 mg, iv, male; remark: listed apart in the source
Method in brief: as §1

[9] = system: human; test: concentration in blood after dosing; conditions: dosed: phenacetin, 250 mg, iv, male; remark: listed apart in the source
Method in brief: as §1

[10] = system: dog; test: concentration in plasma after dosing; conditions: dosed: phenacetin, 1 mg/kg, iv, duration: 5 min, male, beagle
Method in brief: as §1

[11] = system: human; test: concentration in blood after dosing; conditions: dosed: phenacetin, 1 g, oral, male; remark: listed apart in the source
Method in brief: as §1

CCOc1ccc(NC(C)=O)cc1 [phenacetin]
Conditions | concentration in blood [ng/mL] | concentration in plasma [ng/mL]
[1], 1 h | 660 | –
[1], 1.5 h | 500 | –
[1], 2 h | 210 | –
[1], 3 h | 80 | –
[1], 10 min | 1860 | –
[1], 20 min | 1080 | –
[1], 40 min | 980 | –
[2], 1 h | 920 | –
[2], 1.5 h | 820 | –
[2], 2 h | 590 | –
[2], 3 h | 330 | –
[2], 4 h | 150 | –
[2], 10 min | 3060 | –
[2], 20 min | 2090 | –
[2], 40 min | 1180 | –
[3], 1 h | 4600 | –
[3], 1.5 h | 1220 | –
[3], 2 h | 750 | –
[3], 3 h | 360 | –
[3], 4 h | 330 | –
[3], 5 h | 190 | –
[3], 20 min | 300 | –
[3], 40 min | 4510 | –
[7], 1 h | 740 | –
[7], 1.5 h | 310 | –
[7], 2 h | 190 | –
[7], 3 h | 80 | –
[7], 10 min | 2920 | –
[7], 20 min | 1910 | –
[7], 40 min | 1090 | –
[8], 1 h | 640 | –
[8], 1.5 h | 460 | –
[8], 2 h | 430 | –
[8], 3 h | 220 | –
[8], 10 min | 2610 | –
[8], 20 min | 1770 | –
[8], 40 min | 940 | –
[9], 1 h | 1540 | –
[9], 1.5 h | 1010 | –
[9], 2 h | 690 | –
[9], 3 h | 180 | –
[9], 10 min | 3420 | –
[9], 20 min | 2620 | –
[9], 40 min | 1890 | –
[10], 0.2422 h | – | 1250
[10], 0.3263 h | – | 884
[10], 0.4969 h | – | 529
[10], 1.165 h | – | 136
[10], 1.67 h | – | 63.4
[10], 2.162 h | – | 32.4
[10], 3.172 h | – | 13.5
[11], 4 h | 2120 | –
[11], 5 h | 670 | –

[4], male, Sprague Dawley
Conditions | concentration in plasma [ng/mL]
0.1117 h, 360 mg/kg | 14500
0.193 h, 360 mg/kg | 24300
0.249 h, 10 mg/kg | 2910
0.2743 h, 360 mg/kg | 30300
0.5079 h, 360 mg/kg | 28500
0.772 h, 360 mg/kg | 25500
0.9929 h, 10 mg/kg | 193
1.006 h, 360 mg/kg | 23900
1.524 h, 360 mg/kg | 14300
1.985 h, 10 mg/kg | 34.3
2.022 h, 360 mg/kg | 11300
3.99 h, 10 mg/kg | 12.9
4.033 h, 360 mg/kg | 4510
5.995 h, 10 mg/kg | 8.58
7.985 h, 10 mg/kg | 8.58
8.005 h, 360 mg/kg | 913
11.99 h, 360 mg/kg | 171
268 s, 10 mg/kg | 893

Conditions | concentration in blood [ng/mL] | concentration in plasma [µM]
[4], 0.25 h, 250 mg/kg, Wistar | – | 129
[4], 0.5 h, 250 mg/kg, Wistar | – | 105
[4], 1 h, 250 mg/kg, Wistar | – | 92.6
[4], 2 h, 250 mg/kg, Wistar | – | 11.5
[4], 3 h, 250 mg/kg, Wistar | – | 1.59
[5], 1 h, 0.25 g, oral | 180 | –
[5], 1 h, 1 g, oral | 2750 | –
[5], 1 h, 250 mg, iv | 670 | –
[5], 1.5 h, 1 g, oral | 3360 | –
[5], 1.5 h, 250 mg, iv | 510 | –
[5], 2 h, 1 g, oral | 1880 | –
[5], 2 h, 250 mg, iv | 370 | –
[5], 3 h, 1 g, oral | 820 | –
[5], 3 h, 250 mg, iv | 240 | –
[5], 4 h, 1 g, oral | 530 | –
[5], 4 h, 250 mg, iv | 130 | –
[5], 5 h, 1 g, oral | 410 | –
[5], 10 min, 250 mg, iv | 2670 | –
[5], 20 min, 0.25 g, oral | 340 | –
[5], 20 min, 250 mg, iv | 1260 | –
[5], 40 min, 0.25 g, oral | 310 | –
[5], 40 min, 250 mg, iv | 910 | –

Conditions | concentration in blood [ng/mL]
[6] | 230
